Calls of active or inactive are those of the source. The rule behind the calls is not given here.
Tests used:
5637 [1] = assay: Cytotoxicity against human 5637 cells assessed as mild induction of cell death by LDH release assay; format: cell-based
5637 [2] = assay: Cytotoxicity against human 5637 cells assessed as mild induction of cell death by trypan blue exclusion assay; format: cell-based
Procedure, shortened: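 Integrity of 5637 cells after drug treatment assessed by 0.4% trypan blue exclusion, following a standard protocol.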

[3] = Drug level in Escherichia coli UTI89-infected CBA/J mouse urine at 200 ug/kg, sc after 2 hrs; format: ADME, organism-based; conditions: in vivo, 0.2 mg/kg
Procedure, shortened: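 Urine was collected 2 h after dosing by gentle bladder pressure. 10-μl aliquots went onto 7-mm sterile filter discs laid on fresh UTI89 lawns on LB agar. Clearance diameters were read after 24 h at 37°C, and levels were calculated from standard curves of discs with known antibiotic concentrations.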

Escherichia coli [4] = assay: Antibacterial activity against uropathogenic Escherichia coli UTI89 assessed as inhibition of biofilm formation after 24 hrs by microtiterplate-based assay; format: functional, organism-based
Procedure, shortened: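 Biofilms of UTI89 formed for 48 h at 37°C without shaking in M9 (1:100 inoculum, triplicate wells). Fresh M9 ± drug (higher of two tested concentrations) then added for 24 h. Biomass stained with 0.1% crystal violet, solubilized in DMSO, read at A562, and expressed relative to untreated controls. Three independent experiments.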

Escherichia coli [5] = assay: Antibacterial activity against uropathogenic Escherichia coli UTI89 assessed as degradation of preexisting biofilm after 24 hrs by microscopy; format: functional, organism-based
Procedure, shortened: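 UTI89 diluted 1:100 into M9 medium and grown statically 48 h at 37°C in microtiter wells. Nonadherent cells removed, fresh M9 ± drug added for 24 h, using the higher of two tested concentrations. Viable bacteria in biofilms visualized by Live/Dead BacLight staining and microscopy.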

Escherichia coli [6] = assay: Antibacterial activity against uropathogenic Escherichia coli UTI89 infected in human 5637 cells assessed as decrease in intracellular bacterial level at 600 to 1000 ug/ml after 12 hrs by serial dilution method; format: functional, organism-based
Procedure, shortened: (§1)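 Confluent 5637 monolayers in triplicate infected with UTI89 (24-h static LB culture, type 1 pili) at MOI ~15 and spun 600 × g for 5 min. After 2 h: gentamicin 100 μg/ml for 2 h, then 10 μg/ml for 14 h. Then 12 h with drug at two concentrations. Cells lysed in 0.4% Triton X-100 and plated on LB agar. Titers expressed relative to 800 μg/ml gentamicin. ≥3 independent assays.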

Escherichia coli [7] = assay: Antibacterial activity against uropathogenic Escherichia coli UTI89 infected in human 5637 cells assessed as decrease in intracellular bacterial level at 300 to 500 ug/ml after 12 hrs by serial dilution method; format: functional, organism-based
Procedure, shortened: (§2)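 UTI89 was grown 24 h static in LB (type 1 pili) and added to confluent 5637 monolayers at MOI ~15, spun 600 × g for 5 min. After 2 h at 37°C: gentamicin 100 μg/ml for 2 h, then 10 μg/ml for 14 h. Next, 12 h with antibiotic at two concentrations. Lysis in 0.4% Triton X-100, serial-dilution plating; titers relative to 800 μg/ml gentamicin. ≥3 independent assays in triplicate, mean ± SEM.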

Escherichia coli [8] = assay: Antibacterial activity against uropathogenic Escherichia coli UTI89 infected in human 5637 cells assessed as decrease in intracellular bacterial level at 400 to 800 ug/ml after 12 hrs by serial dilution method; format: functional, organism-based; procedure, shortened: as §2
Escherichia coli [9] = assay: Antibacterial activity against uropathogenic Escherichia coli UTI89 infected in CBA/J mouse assessed as decrease in bacterial load in bladder at 200 ug/kg, sc administered on day 3 postinfection daily for 3 days measured on day 9 post-inoculation; format: functional, organism-based; conditions: Urinary bladder
Escherichia coli [10] = assay: Antibacterial activity against uropathogenic Escherichia coli UTI89 infected in CBA/J mouse assessed as decrease in bacterial invasion into layers of urothelium at 200 ug/kg, sc administered on day 3 postinfection daily for 3 days measured on day 9 post-inoculation in presence of Triton X-100; format: functional, organism-based
Escherichia coli [11] = assay: Antibacterial activity against uropathogenic Escherichia coli UTI89 isolated from urine samples of infected CBA/J mouse after 24 hrs by disk diffusion assay; format: functional, organism-based
Procedure, shortened: (§3)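 Urine collected by gentle bladder pressure 2 h after oral dosing of UTI89-infected CBA/J mice. 10 μl spotted on 7-mm filter discs, placed on fresh UTI89 lawns on LB agar. Clearance diameter measured after 24 h at 37°C. Urine drug level calculated from standard curves of discs holding known antibiotic concentrations.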

Escherichia coli [12] = assay: Antibacterial activity against uropathogenic Escherichia coli UTI89 infected in CBA/J mouse assessed as decrease in bacterial invasion into layers of urothelium at 200 ug/kg, sc administered on day 3 postinfection daily for 3 days measured on day 9 post-inoculation; format: functional, organism-based
Escherichia coli [13] = assay: Antibacterial activity against uropathogenic Escherichia coli UTI89 infected in human 5637 cells assessed as decrease in intracellular bacterial level at 1000 to 3000 ug/ml after 12 hrs by serial dilution method; format: functional, organism-based; procedure, shortened: as §1
Escherichia coli [14] = assay: Antibacterial activity against uropathogenic Escherichia coli UTI89 infected in human 5637 cells assessed as decrease in intracellular bacterial level at 1200 to 1600 ug/ml after 12 hrs by serial dilution method; format: functional, organism-based; procedure, shortened: as §1
Escherichia coli [15] = assay: Antibacterial activity against uropathogenic Escherichia coli UTI89 infected in human 5637 cells assessed as decrease in intracellular bacterial level at 250 to 300 ug/ml after 12 hrs by serial dilution method; format: functional, organism-based; procedure, shortened: as §1
Escherichia coli [16] = assay: Antibacterial activity against uropathogenic Escherichia coli UTI89 infected in human 5637 cells assessed as decrease in intracellular bacterial level at 400 to 700 ug/ml after 12 hrs by serial dilution method; format: functional, organism-based; procedure, shortened: as §1
Escherichia coli [17] = conditions: UTI89, Urothelium, 2 mg/kg
Escherichia coli [18] = conditions: UTI89, Urothelium, 2 mg/kg; remark: listed apart in the source
Escherichia coli [19] = conditions: UTI89, Urinary bladder, 2 mg/kg
Escherichia coli [20] = conditions: UTI89, 5637, 2 to 3 ug/ml
Escherichia coli [21] = assay: Antibacterial activity against uropathogenic Escherichia coli UTI89 infected in human 5637 cells assessed as decrease in intracellular bacterial level at 200 to 300 ug/ml after 12 hrs by serial dilution method; format: functional, organism-based; procedure, shortened: as §1
Escherichia coli [22] = assay: Antibacterial activity against uropathogenic Escherichia coli UTI89 infected in human 5637 cells assessed as decrease in intracellular bacterial level at 12 to 100 ug/ml after 12 hrs by serial dilution method; format: functional, organism-based; procedure, shortened: as §1
[23] = Drug level in Escherichia coli UTI89-infected CBA/J mouse urine at 700 ug/kg, po after 2 hrs; format: ADME, organism-based; conditions: in vivo, 0.7 mg/kg; procedure, shortened: as §3
Escherichia coli [24] = assay: Antibacterial activity against uropathogenic Escherichia coli UTI89 infected in CBA/J mouse assessed as decrease in bacterial invasion into layers of urothelium at 700 ug/kg, po administered on day 3 postinfection daily for 3 days measured on day 9 post-inoculation; format: functional, organism-based
Escherichia coli [25] = assay: Antibacterial activity against uropathogenic Escherichia coli UTI89 infected in CBA/J mouse assessed as decrease in bacterial load in bladder at 700 ug/kg, po administered on day 3 postinfection daily for 3 days measured on day 9 post-inoculation; format: functional, organism-based; conditions: Urinary bladder
Procedure, shortened: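 Female CBA/J mice, 7–8 weeks old, inoculated transurethrally with ~10^7 CFU UTI89 (24-h static LB culture) in 50 μl PBS. From day 3, one oral gavage daily for 3 days, 50 μl; controls given water. On day 9, bladders homogenized in PBS with 0.025% Triton X-100 and plated on LB agar for CFU. 11 mice from two experiments; Mann-Whitney U test.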

Escherichia coli [26] = assay: Antibacterial activity against pGEN-GFP carrying uropathogenic Escherichia coli UTI89 isolated from bladder samples of infected CBA/J mouse assessed as decrease in growth of intracellular bacterial community at 12 ug/ml treated 6 hrs postinfection measured after 18 hrs; format: functional, organism-based
Procedure, shortened: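 Bladders from female CBA/J mice taken 6 h after transurethral inoculation with GFP(LVA)-plasmid UTI89, then halved, splayed and pinned lumen-up under Ringer solution (pH 7.4). Drug combination added at 12 and 700 μg/ml. GFP-positive IBCs counted by fluorescence stereomicroscopy at set times up to 18 h. n = 8 mice per group; Mann-Whitney U test.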

Escherichia coli [27] = assay: Antibacterial activity against uropathogenic Escherichia coli UTI89 infected in CBA/J mouse assessed as decrease in bacterial invasion into layers of urothelium at 700 ug/kg, po administered on day 3 postinfection daily for 3 days measured on day 9 post-inoculation in presence of Triton X-100; format: functional, organism-based
Escherichia coli [28] = assay: Antibacterial activity against uropathogenic Escherichia coli UTI89 infected in human 5637 cells assessed as decrease in intracellular bacterial level at 1000 to 2000 ug/ml after 12 hrs by serial dilution method; format: functional, organism-based; procedure, shortened: as §1
Escherichia coli [29] = assay: Antibacterial activity against uropathogenic Escherichia coli UTI89 infected in human 5637 cells assessed as decrease in intracellular bacterial level at 800 to 1200 ug/ml after 12 hrs by serial dilution method; format: functional, organism-based; procedure, shortened: as §2

Molecule | Activity 5637 [1] | Activity 5637 [2] | Activity (Escherichia coli [5]) | further results
GENTAMICIN [listing 1 of 2 here] | Toxic | Toxic | – | Drug uptake [3]: 2 mg/mL
CC1(C)S[C@@H]2[C@H](NC(=O)Cc3ccccc3)C(=O)N2[C@H]1C(=O)O [PENICILLIN G] | Toxic | Toxic | Active | Biofilm inhibition activity (Escherichia coli [4]): Active; inhibition (Escherichia coli [6]): Active
O=C1CN(/N=C/c2ccc([N+](=O)[O-])o2)C(=O)N1 [NITROFURANTOIN] | Toxic | Toxic | Active | inhibition (Escherichia coli [7]): Active
GENTAMICIN [listing 2 of 2 here] | – | – | Active | inhibition (Escherichia coli [8]): Active; inhibition (Escherichia coli [9]): inactive; inhibition (Escherichia coli [10]): Active; Activity (Escherichia coli [11]): Active; inhibition (Escherichia coli [12]): inactive
NC[C@H]1O[C@H](O[C@H]2[C@H](O)[C@@H](O[C@H]3O[C@H](CO)[C@@H](O)[C@H](N)[C@H]3O)[C@H](N)C[C@@H]2N)[C@H](O)[C@@H](O)[C@@H]1O [KANAMYCIN] | Toxic | Toxic | Active | inhibition (Escherichia coli [13]): Active
CCOc1ccc2ccccc2c1C(=O)N[C@@H]1C(=O)N2[C@@H]1SC(C)(C)[C@@H]2C(=O)O [NAFCILLIN] | Toxic | Toxic | Active | inhibition (Escherichia coli [14]): Active
CN(C)[C@@H]1C(O)=C(C(N)=O)C(=O)[C@@]2(O)C(O)=C3C(=O)c4c(O)cccc4[C@@](C)(O)[C@H]3C[C@@H]12 [TETRACYCLINE] | Toxic | Toxic | Active | inhibition (Escherichia coli [15]): Active
CC1COc2c(N3CCN(C)CC3)c(F)cc3c(=O)c(C(=O)O)cn1c23 (centres undefined) [OFLOXACIN] | Toxic | Toxic | Active | inhibition (Escherichia coli [16]): Active
O=C(O)c1cn(C2CC2)c2cc(N3CCNCC3)c(F)cc2c1=O [CIPROFLOXACIN] | Toxic | Toxic | Active | inhibition (Escherichia coli [17]): inactive; inhibition (Escherichia coli [18]): Active; Activity (Escherichia coli [11]): Active; inhibition (Escherichia coli [19]): Active; inhibition (Escherichia coli [20]): Active
C[C@H]1COc2c(N3CCN(C)CC3)c(F)cc3c(=O)c(C(=O)O)cn1c23.C[C@H]1COc2c(N3CCN(C)CC3)c(F)cc3c(=O)c(C(=O)O)cn1c23.O [LEVOFLOXACIN] | Toxic | Toxic | Active | inhibition (Escherichia coli [21]): Active
C[C@@H]1CN(c2c(F)c(N)c3c(=O)c(C(=O)O)cn(C4CC4)c3c2F)C[C@H](C)N1 [SPARFLOXACIN] | Toxic | Toxic | Active | inhibition (Escherichia coli [22]): Active; Drug uptake [23]: 0.3 µg/mL; inhibition (Escherichia coli [24]): inactive; Biofilm inhibition activity (Escherichia coli [4]): Active; inhibition (Escherichia coli [25]): Active; inhibition (Escherichia coli [26]): Active; Activity (Escherichia coli [11]): Active; inhibition (Escherichia coli [27]): Active
NCC[C@H](O)C(=O)N[C@@H]1C[C@H](N)[C@@H](O[C@H]2O[C@H](CN)[C@@H](O)[C@H](O)[C@H]2O)[C@H](O)[C@H]1O[C@H]1O[C@H](CO)[C@@H](O)[C@H](N)[C@H]1O [AMIKACIN] | Toxic | Toxic | Active | inhibition (Escherichia coli [28]): Active
CCn1cc(C(=O)O)c(=O)c2ccc(C)nc21 [NALIDIXIC ACID] | Toxic | Toxic | Active | inhibition (Escherichia coli [29]): Active
CC1=C(C(=O)O)N2C(=O)[C@@H](NC(=O)[C@H](N)c3ccc(O)cc3)[C@H]2SC1 [CEFADROXIL] | Toxic | Toxic | Active | inhibition (Escherichia coli [14]): Active; Biofilm inhibition activity (Escherichia coli [4]): Active
CCn1cc(C(=O)O)c(=O)c2cc(F)c(N3CCNCC3)cc21 [NORFLOXACIN] | Toxic | Toxic | Active | inhibition (Escherichia coli [7]): Active
